Screening results (PubChem BioAssay)
RGS4 block – RGS4 inhibitors, primary screen, cell-based, HEK293 M3R inducible RGS4, calcium flux; B-score at 10 µM; Regulator of G-protein signaling 4 (Homo sapiens), P49798; Fluo-4 calcium flux; active compounds read high; triggered by carbachol at its EC20; actives 0.45% (n = 310,000);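 active = B-score, a plate-corrected calcium signal, over three deviations above library mean, with baseline fluorescence within five deviations of library mean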;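 note: RGS4 expression induced by doxycycline in cells with stable M3 receptor; B-score is computed from the integrated fluorescence ratio over baseline after carbachol; higher B-score means a larger calcium signal and so more RGS4 inhibition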
Target sequence (P49798 whole entry, looked up): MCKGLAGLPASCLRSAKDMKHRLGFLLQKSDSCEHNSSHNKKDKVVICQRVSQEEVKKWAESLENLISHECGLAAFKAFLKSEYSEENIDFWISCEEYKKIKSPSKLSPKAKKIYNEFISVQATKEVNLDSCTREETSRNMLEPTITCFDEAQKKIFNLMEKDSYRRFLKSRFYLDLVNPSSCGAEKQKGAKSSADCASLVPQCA
RGS4 act – RGS4 potentiators or activators, primary screen, cell-based, HEK293 M3R inducible RGS4, calcium flux; carbachol calcium flux Fluo4; active compounds read low; B-score at 10 µM; actives 0.92% (n = 310,000); AID 463111, 2010;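 active = B-score of the integrated calcium signal more than 4 SD below the library mean, with starting fluorescence not abnormally high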;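 note: negative B-score means reduced calcium response which marks RGS4 activation or potentiation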
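test system = HEK293 cells with stable M3R and inducible RGS4 | schedule = recording 10 s baseline at 1 Hz, 100 s post-agonist | technique = Fluo4-AM (2 µM) calcium-flux fluorescence, kinetic read | measure = Agonist-evoked peak-minus-minimum fluorescence over baseline, integrated ratio, B score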
MrgX1 antag – antagonists of human MrgX1 receptor, primary screen, HEK293 cells, Fluo-4 calcium flux | actives 1.3% (n = 310,000) | BAM8-22 antagonism; active compounds read low | Mas-related G-protein coupled receptor member X1 (Homo sapiens), Q96LB2 | B-score at 10 µM;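 active = calcium-response B-score plate-corrected more than 3 library SD below zero, starting fluorescence within 5 deviations, no agonist response on first addition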;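 note: peak minus trough fluorescence over baseline after final BAM8-22 challenge near maximal dose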
Target sequence (Q96LB2 whole entry, looked up): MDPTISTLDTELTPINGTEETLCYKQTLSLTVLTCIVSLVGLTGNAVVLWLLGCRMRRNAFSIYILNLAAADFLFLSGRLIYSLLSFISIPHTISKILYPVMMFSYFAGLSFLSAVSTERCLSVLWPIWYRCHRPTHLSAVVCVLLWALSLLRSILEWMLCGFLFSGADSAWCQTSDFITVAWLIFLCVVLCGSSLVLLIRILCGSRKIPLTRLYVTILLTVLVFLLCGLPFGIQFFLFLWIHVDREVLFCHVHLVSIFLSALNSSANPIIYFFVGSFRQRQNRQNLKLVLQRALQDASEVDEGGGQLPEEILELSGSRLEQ
MrgX1 allo act – positive allosteric modulators of MrgX1, primary screen, HEK293 cells, Fluo-4 calcium flux; FDSS; active compounds read high; B-score at 10 µM; AID 588675, 2011; actives 0.63% (n = 310,000);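 active = plate-corrected calcium response at least 3 library SD above typical, normal starting fluorescence, not activating the receptor alone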;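 note: compound read alongside a low EC10 to EC30 dose of BAM8-22 agonist; peak minus trough fluorescence over baseline measured at the second addition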
MrgX1 agonist – agonists of human MrgX1 receptor, primary screen, HEK293 cells, Fluo-4 calcium flux | Fluo-4 calcium fluorescence, agonist mode; active compounds read high | B-score at 10 µM | actives 0.44% (n = 310,000) | AID 588627, 2011;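 active = calcium response B-score plate-corrected fluorescence ratio at least 3 library SD, with starting fluorescence B-score inside 5 SD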
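Test system: Stable human MrgX1 HEK293 cell line | Schedule: Overnight plating before 1 h dye loading | Read-out basis: Baseline-normalised fluorescence change ratio, B-scored | Detection: Kinetic calcium dye fluorescence, Fluo-4 NW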
* hit, by the source's call; i = inactive; . = no result shown. Compounds with a hit are over-represented: about 3.5% of the library has one in this group of screens.

SMILES	RGS4 block	RGS4 act	MrgX1 antag	MrgX1 allo act	MrgX1 agonist
COc1cc(C2c3c(oc4ccccc4c3=O)C(=O)N2c2nccs2)ccc1O (stereo not given)	i	i	i	i	i
Clc1ccccc1/C=N/c1cc(-c2ccccc2)nn1-c1ccccc1	i	i	-4.9*	i	i
O=C(O)c1ccccc1N/N=C/c1cc(Br)cc(Br)c1O	i	i	-6.4*	i	i
CCOC(=O)CSc1nc2ccc(NC(=O)CSc3nnnn3Cc3ccccc3)cc2s1	i	i	i	6.9*	i
Cc1cc(-c2nnc(SCC(=O)Nc3cccc(F)c3)n2N)n[nH]1	i	i	i	i	i
Cc1ccc(C)c(NC(=S)N2CCCCCC2)c1	.	.	i	i	i
CC(=O)c1sc(-c2ccc(Cl)cc2)cc1N	i	i	i	i	i
CCCCn1c(N)c(N(CCOC)C(=O)c2ccc(-n3c(C)ccc3C)cc2)c(=O)[nH]c1=O	i	i	i	i	i
CC(C)NC(=O)CCn1nc(-c2ccc(Cl)cc2)c2ccccc2c1=O	i	i	i	i	i
COc1ccc(CCN2CC(C(=O)NCCN3CCCC3=O)CCC2=O)cc1 (stereo not given)	i	i	i	i	i
NC(=O)C1CCN(C(=O)NC(=O)c2ccccc2)CC1	i	i	i	i	i
CCOc1ccc(C(=O)CC(NCc2cccs2)C(=O)O)cc1 (stereo not given)	i	i	i	i	i
CCc1ccc2nc3sc(C(=O)N4CCc5ccccc54)c(N)c3cc2c1	i	i	-7.7*	i	i
NNC(=O)c1csc(Cc2c(Cl)sc3ccc(Cl)cc23)n1	i	i	i	i	i
Cc1ccc2c(c1)C=CC(C)(C)S2=O (stereo not given)	i	i	i	i	i
Cn1c(Cn2c(C(F)(F)F)nc3ccccc32)nc2ccccc21	i	i	-4.9*	i	i
COc1ccc(-c2nn(-c3ccccc3)cc2/C=C/C(=O)O)cc1[N+](=O)[O-]	i	i	i	9.2*	i
CC1CCN(CC(CS(=O)(=O)c2ccc([N+](=O)[O-])cc2)N2CCC(C)CC2)CC1 (stereo not given)	i	i	-5.2*	i	i
COC(=O)c1ccc(NC(C)C(=O)OC)c([N+](=O)[O-])c1 (stereo not given)	i	i	i	i	i
CC(=O)Cc1nnn(-c2cc(C)on2)n1	i	i	i	i	i
O=C(NCc1ccco1)c1ccc(CS(=O)Cc2ccc(Cl)cc2)o1 (stereo not given)	i	i	i	i	i
COc1ccc(S(=O)(=O)N2CCc3ccccc32)cc1C(=O)OCC(=O)c1c(N)n(C)c(=O)n(C)c1=O	i	-9.6*	i	i	i
COc1ccccc1CCC(=O)OCC(=O)Nc1cccc(S(=O)(=O)N2CCCCC2)c1	i	i	-4.7*	i	i
COC(=O)c1ccc(OC(=O)c2ccco2)cc1	i	i	i	i	i
Oc1oc(-c2ccccc2)nc1/C=N/c1nccs1	i	i	i	i	i
SMILES	RGS4 block	RGS4 act	MrgX1 antag	MrgX1 allo act	MrgX1 agonist
Cc1cc(/C=C2/C(=O)N(C)C(=S)N2C)ccc1N1CCCC1	i	i	i	7.6*	i
CCSc1nnc(NC(=O)CSc2nnc(CNC(=O)c3ccc(OC)c(OC)c3)o2)s1	i	i	i	i	i
O=C(NCCN1CCOCC1)c1ccc(/C=C2\Sc3ccccc3N(Cc3ccccc3F)C2=O)cc1	i	i	i	i	i
O=[N+]([O-])c1ccc(-c2ccc(/C=N/Nc3nc(NCc4ccccc4)nc(N4CCOCC4)n3)o2)cc1	i	i	i	13*	i
N=c1oc2cc(O)ccc2cc1C(=O)Nc1ccc(Br)cc1	i	i	-7*	i	i
O=C(CN(C(=O)CCC(=O)Nc1nccs1)c1cccc(F)c1)NCc1ccccc1	i	i	i	i	i
O=C(O)CCCCCCC1C(=O)NC(=O)N1CCC(O)C1CCCCC1 (stereo not given)	i	i	i	i	31*
CC(OCCN1CCCC1)(c1ccc(F)cc1)c1ccc(F)cc1	i	-7.5*	i	i	i
C[C@@]12C(=O)Nc3cc(Cl)ccc3C(=O)N1[C@H]1c3cc(Br)ccc3OC[C@@H]1[C@@H]2c1ccccc1	.	.	i	i	i
CC(C)(C)C(=O)c1no[n+]([O-])c1/C(=N/O)C(C)(C)C	i	i	i	i	37*
Cc1ccc(S(=O)(=O)Nc2c(Cl)c(Cl)c(O)c3ccccc23)cc1	5.5*	i	i	i	i
O=C(/C=C/c1ccccc1)Nc1cccc(C(=O)O)c1	i	i	-5.6*	i	i
N#C/C(=C/c1ccc(N2CCCCCC2)o1)c1ccc(Cl)cc1	i	i	i	6.5*	i
O=C(COc1ccccc1C(=O)c1cnn(-c2ccccc2)c1)Nc1ccc2ccccc2c1	i	i	i	i	i
COc1ccccc1CNC(=O)c1nn(-c2ccc(C)cc2)c(=O)c2c1c1ccccc1n2C	i	i	-8*	i	i
COc1ccc2c(c1)[nH]c1c(N3CCN(Cc4ccc5c(c4)OCO5)CC3)ncnc12	i	i	-6.1*	i	i
O=C(Nc1nnc(CC2=CCCCC2)s1)Nc1ccccc1F	i	i	i	i	i
CC(=O)Nc1ccc(S(=O)(=O)Nc2nc3ccccc3nc2Nc2ccc3ccccc3c2)cc1	i	i	i	i	i
NCC(c1ccccc1)c1c[nH]c2ccccc12 (stereo not given)	i	i	i	i	i
COc1ccc(C/C(C)=N/NC(=O)C2COc3ccccc3O2)cc1 (stereo not given)	i	i	i	i	i
CCN1CCc2nc(NC(=O)CC(c3ccccc3)c3ccccc3)sc2C1	i	i	i	i	i
CCN(CC)c1ccc(NC(=O)CSc2nc3ccccc3c(=O)n2-c2cc(S(=O)(=O)N(C)C)ccc2C)cc1	i	i	i	i	i
CC(C)(C)N1C(=O)c2ccc(C(=O)Nc3ccc(O)cc3)cc2C1=O	i	i	i	i	i
